A value given as a limit tells only on which side of the number the result lay.

Data set [1] in a line: (§1) Apparent permeability across apical to basolateral side in human Caco2 cells after 2 hrs by HPLC analysis. Format: ADME, cell-based, Caco-2. To be noted: Caco-2. An outline of the steps: (§2)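 Caco-2 (passages 41−54, DMEM/10% FBS/1% NEAA) grown 21 days on polyester Transwells (0.4 μm pore). Cells washed with HBSS/10 mM HEPES pH 7.4 and equilibrated 30 min at 37 °C; lignan at 100 μM added to apical or basolateral side, 2 h at 37 °C. Both compartments sampled and quantified by HPLC. Papp = (dQ/dt)/(Am·C0). Integrity checked by TEER and Lucifer yellow. Transport linear to 2 h.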

A short description of data set [2]: (§3) Apparent permeability across basolateral to apical side in human Caco2 cells after 2 hrs by HPLC analysis. Conditions: Caco-2; call rule not given here. It is filed as ADME, cell-based, Caco-2. Put shortly: as §2
(In general: Caco-2 monolayers are a common model of the intestinal barrier.)

The nature of data set [3]: Efflux ratio of permeability from basolateral to apical side over apical to basolateral side in human Caco2 cells after 2 hrs by HPLC analysis. To be noted: Caco-2. Format: ADME, cell-based. Put shortly:
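Efflux ratio taken as Papp B→A over Papp A→B. Papp comes from 2 h bidirectional transport of 100 μM lignan across 21-day Caco-2 monolayers on Transwells in HBSS/10 mM HEPES pH 7.4 at 37 °C, with HPLC quantitation of both compartments. TEER and Lucifer yellow used to confirm monolayer integrity.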

The nature of data set [4]: Stability in HBSS after 48 hrs. To be noted: read-out: Stability. It is filed as physicochemical. An outline of the steps:
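Lignans kept in test medium in wells without cells for up to 48 h. Remaining compound was measured to judge stability.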

Data set [5] deals with Caco-2. The data set is described as §1. Format: ADME, cell-based. To be noted: caco-2, 2 h, BLD = below limit of detection. Put shortly:
as §2

Data set [6] has as its system Caco-2. The data set is described as §3. To be noted: caco-2, 2 h, BLD = below limit of detection. Format: ADME, cell-based. An outline of the steps:
as §2

Data set [7] can be described thus: Drug metabolism in human Caco2 cells assessed as compound glucuronidation/sulfation at 100 uM after 48 hrs by HPLC analysis. It is filed as ADME, cell-based. To be noted: Caco-2 cells, read-out: Drug metabolism. Put shortly:
(§4)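 Caco-2 grown 21 days in 24-well plates, washed with HBSS/HEPES pH 7.4, then given 100 μM lignan in DMEM in triplicate at 37 °C. Supernatant and cells taken at 0, 2, 4, 6, 12, 24 and 48 h. Samples hydrolysed with H. pomatia β-glucuronidase/sulfatase H-5 (0.66 mg in 0.1 M acetate pH 5.0, 37 °C, 2 h), acetonitrile-precipitated and analysed by HPLC. Conjugate = total minus free, relative to a zero-time control.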

Data set [8] in a line: Activity at Helix pomatia beta-glucuronidase/sulfatase type H-5 in compound-treated human Caco2 cell lysate assessed as formation of glucuronidase/sulfatase-sensitive conjugates at 100 uM after 12 hrs by HPLC analysis. It is filed as ADME, cell-based. To be noted: caco-2, 12 h. Put shortly:
as §4

Broadly, the Papp A→B is the apparent permeability from the apical to the basolateral side of a cell layer. For orientation: Papp B→A means the apparent permeability from the basolateral to the apical side of a cell layer. The efflux ratio is a quotient of directional permeabilities that is used to spot active efflux. Take `OC[C@H](Cc1cccc(O)c1)[C@H](CO)Cc1cccc(O)c1` [ENTERODIOL]: the Papp A→B at 2 h in data set [1] turned out to be 7.7 ×10⁻⁶ cm/s. In addition, the Papp B→A at 2 h in data set [2] is 8.9 ×10⁻⁶ cm/s. Besides, the efflux ratio at 2 h in data set [3] was 1.2. For the same compound, the remaining at 48 h in data set [4] was > 95%.
On to `COc1cc(C[C@@H](CO)[C@H](CO)Cc2ccc(O)c(OC)c2)ccc1O` [(+)-SECOISOLARICIRESINOL], for which the Papp A→B at 2 h in data set [1] is 8 ×10⁻⁶ cm/s. Besides, in data set [2], the Papp B→A at 2 h was determined as 9.5 ×10⁻⁶ cm/s. Further, the efflux ratio at 2 h in data set [3] is 1.2. Besides, in data set [4], the remaining at 48 h is > 95%.
Take `COc1cc(C[C@@H](CO[C@@H]2O[C@H](CO)[C@@H](O)[C@H](O)[C@H]2O)[C@H](CO[C@@H]2O[C@H](CO)[C@@H](O)[C@H](O)[C@H]2O)Cc2ccc(O)c(OC)c2)ccc1O`: the Papp result in data set [5] and in data set [6] was “BLD” each time. Also, the remaining at 48 h in data set [4] is > 95%. The metabolised at 48 h, 100 µM in data set [7] was < 3%.
As for `O=C1OC[C@H](Cc2cccc(O)c2)[C@H]1Cc1cccc(O)c1` (relative stereo) [ENTEROLACTONE], the Drug metabolism entry in data set [8] is on record as “Active”. The Papp A→B at 2 h in data set [1] came to 13.7 ×10⁻⁶ cm/s. Further, the Papp B→A at 2 h in data set [2] was determined as 10.6 ×10⁻⁶ cm/s. The efflux ratio at 2 h in data set [3] turned out to be 0.8. Also, the remaining at 48 h in data set [4] was > 95%.

Values taken from ChEMBL document CHEMBL3102827, “Permeability and conjugative metabolism of flaxseed lignans by Caco-2 human intestinal cells” (J Nat Prod, 2014).
